# Data taken from ChEMBL document CHEMBL1821590, “Novel dihydropyrimidines and its pyrazole derivatives: synthesis and pharmacological screening” (Eur J Med Chem, 2011).
# Tests used:
# Format in all cases: functional
# [1] = tested on: Metaphire posthuma; experiment: Anthelmintic activity against Pheretima posthuma assessed as time taken for parasite death at 0.1% w/v
# In short: (§1)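 Earthworms (Pheretima posthuma, spelled Perituma posthuma in text) exposed to test compounds at 0.1, 0.2 and 0.5% w/v. Albendazole served as standard, with an untreated control. Paralysis was recorded as the time until worms became motionless, then time to death was recorded, in minutes. Each value is the mean of three determinations with S.D.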
# [2] = tested on: Staphylococcus aureus; experiment: Antimicrobial activity against Staphylococcus aureus at 50 ug/ml by agar plate diffusion technique; details: read-out: IZ
# In short: (§2)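 Agar plate diffusion against E. coli, P. aeruginosa, S. aureus and B. subtilis, with compounds at 25, 50 and 100 µg/mL. Streptomycin as standard.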
# [3] = tested on: Staphylococcus aureus; experiment: Antimicrobial activity against Staphylococcus aureus at 25 ug/ml by agar plate diffusion technique; details: read-out: IZ; in short: as §2
# [4] = tested on: Metaphire posthuma; experiment: Anthelmintic activity against Pheretima posthuma assessed as time taken for parasite death at 0.2% w/v; in short: as §1
# [5] = tested on: Candida albicans; experiment: Antimicrobial activity against Candida albicans at 25 ug/ml by paper disc method; details: read-out: IZ
# In short: (§3)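 Paper disc method against A. niger and C. albicans, with compounds at 25, 50 and 100 µg/mL. Amphotericin-B as standard.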
# [6] = Antioxidant activity assessed as potassium ferricyanide ion reducing power after 20 mins
# In short: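 Oyaizu method. Samples or ascorbic acid in DMF (12.5–100 µg/mL) mixed with 0.2 M phosphate buffer pH 6.6 and 1% potassium ferricyanide, 20 min at 50 °C. 10% TCA added, centrifuged. Supernatant mixed with water and 0.1% FeCl3, read at 700 nm. % = [(Vt/Vc) − 1] × 100. IC50 derived.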
# [7] = tested on: Escherichia coli; experiment: Antimicrobial activity against Escherichia coli at 100 ug/ml by agar plate diffusion technique; details: read-out: IZ; in short: as §2
# [8] = tested on: Metaphire posthuma; experiment: Anthelmintic activity against Pheretima posthuma assessed as time taken for complete parasite paralysis at 0.2% w/v
# In short: (§4)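 Earthworms (Pheretima posthuma) exposed to test solutions at 0.1, 0.2 and 0.5% w/v; time in minutes to complete paralysis (worms motionless) recorded. Albendazole as standard. Mean of three determinations ± S.D.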
# [9] = tested on: Aspergillus niger; experiment: Antimicrobial activity against Aspergillus niger at 100 ug/ml by paper disc method; details: read-out: IZ; in short: as §3
# [10] = tested on: Bacillus subtilis; experiment: Antimicrobial activity against Bacillus subtilis at 25 ug/ml by agar plate diffusion technique; details: read-out: IZ; in short: as §2
# [11] = Antioxidant activity assessed as hydrogen peroxide scavenging activity after 10 mins
# In short: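 H2O2 (20 mM) in PBS pH 7.4. 1 mL of sample or ascorbic acid in methanol (12.5–100 µg/mL) added to 2 mL H2O2 solution. A230 read after 10 min. % inhibition = [1 − (Vt/Vc)] × 100. Triplicate, averaged. IC50 derived from % inhibition across concentrations.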
# [12] = tested on: Metaphire posthuma; experiment: Anthelmintic activity against Pheretima posthuma assessed as time taken for complete parasite paralysis at 0.5% w/v; in short: as §4
# [13] = tested on: Bacillus subtilis; experiment: Antimicrobial activity against Bacillus subtilis at 100 ug/ml by agar plate diffusion technique; details: read-out: IZ; in short: as §2
# [14] = tested on: Aspergillus niger; experiment: Antimicrobial activity against Aspergillus niger at 50 ug/ml by paper disc method; details: read-out: IZ; in short: as §3
# [15] = tested on: Pseudomonas aeruginosa; experiment: Antimicrobial activity against Pseudomonas aeruginosa at 50 ug/ml by agar plate diffusion technique; details: read-out: IZ; in short: as §2
# [16] = tested on: Staphylococcus aureus; experiment: Antimicrobial activity against Staphylococcus aureus at 100 ug/ml by agar plate diffusion technique; details: read-out: IZ; in short: as §2
# [17] = tested on: Escherichia coli; experiment: Antimicrobial activity against Escherichia coli at 50 ug/ml by agar plate diffusion technique; details: read-out: IZ; in short: as §2
# [18] = tested on: Aspergillus niger; experiment: Antimicrobial activity against Aspergillus niger at 25 ug/ml by paper disc method; details: read-out: IZ; in short: as §3
# [19] = tested on: Bacillus subtilis; experiment: Antimicrobial activity against Bacillus subtilis at 50 ug/ml by agar plate diffusion technique; details: read-out: IZ; in short: as §2
# [20] = tested on: Metaphire posthuma; experiment: Anthelmintic activity against Pheretima posthuma assessed as time taken for complete parasite paralysis at 0.1% w/v; in short: as §4
# [21] = tested on: Candida albicans; experiment: Antimicrobial activity against Candida albicans at 50 ug/ml by paper disc method; details: read-out: IZ; in short: as §3
# [22] = tested on: Candida albicans; experiment: Antimicrobial activity against Candida albicans at 100 ug/ml by paper disc method; details: read-out: IZ; in short: as §3
# [23] = Antioxidant activity assessed as nitric oxide radical scavenging activity after 150 mins
# In short: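 10 mM sodium nitroprusside (4 mL), PBS pH 7.4 (1 mL) and sample or ascorbic acid in DMSO (1 mL, 12.5–100 µg/mL), incubated 150 min at 25 °C. Nitrite detected with sulphanilic acid (5 min) then naphthylethylenediamine (30 min, diffused light). Read at […]. Triplicate. % inhibition = [1 − (Vt/Vc)] × 100. IC50 derived from it.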
# [24] = tested on: Escherichia coli; experiment: Antimicrobial activity against Escherichia coli at 25 ug/ml by agar plate diffusion technique; details: read-out: IZ; in short: as §2
# [25] = Antiinflammatory activity assessed as inhibition of albumin denaturation at 100 ug/ml by UV-visible spectrophotometry
# In short: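 Compounds dissolved in minimal DMF, diluted in PBS pH 7.4 (final DMF <2.5%). 1 mL test solution (100 µg/mL) plus 1 mL 1% albumin in PBS, 15 min at 27 ± 1 °C, then heated 10 min at 60 ± 1 °C. After cooling, turbidity read at 660 nm. % inhibition = [(Vt/Vc) − 1] × 100 against a no-drug control. Triplicate, averaged. Diclofenac standard.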
# [26] = tested on: Metaphire posthuma; experiment: Anthelmintic activity against Pheretima posthuma assessed as time taken for parasite death at 0.5% w/v; in short: as §1
# [27] = tested on: Pseudomonas aeruginosa; experiment: Antimicrobial activity against Pseudomonas aeruginosa at 25 ug/ml by agar plate diffusion technique; details: read-out: IZ; in short: as §2
# [28] = Antioxidant activity assessed as inhibition of lipid peroxidation using egg lecithin liposomes incubated for 1 hr
# In short: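 Egg lecithin (3 mg/mL, phosphate buffer pH 7.4) sonicated 10 min to form liposomes. Sample or ascorbic acid (12.5–100 µg/mL) added. Peroxidation induced with FeCl3 and L-ascorbic acid, 1 h at 37 °C. Stopped with HCl/TCA/TBA/BHA, boiled 15 min, centrifuged, supernatant read at 532 nm. Triplicate. % inhibition vs control. IC50 derived.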
# [29] = tested on: Pseudomonas aeruginosa; experiment: Antimicrobial activity against Pseudomonas aeruginosa at 100 ug/ml by agar plate diffusion technique; details: read-out: IZ; in short: as §2
Structure (SMILES),Time [1] [min],zone of inhibition at 50 µg/mL [2] [mm],zone of inhibition at 25 µg/mL [3] [mm],Time [4] [min],zone of inhibition at 25 µg/mL [5] [mm],IC50 [6] [µg/mL],zone of inhibition at 100 µg/mL [7] [mm],Time [8] [min],zone of inhibition at 100 µg/mL [9] [mm],zone of inhibition at 25 µg/mL [10] [mm],IC50 [11] [µg/mL],Time [12] [min],zone of inhibition at 100 µg/mL [13] [mm],zone of inhibition at 50 µg/mL [14] [mm],zone of inhibition at 50 µg/mL [15] [mm],zone of inhibition at 100 µg/mL [16] [mm],zone of inhibition at 50 µg/mL [17] [mm],zone of inhibition at 25 µg/mL [18] [mm],zone of inhibition at 50 µg/mL [19] [mm],Time [20] [min],other results
CSc1nc(-c2ccc(Cl)cc2)c(C#N)c(=O)n1C,60.96,11.7,9.68,57.38,9.27,64,11.7,39.29,18.7,13.8,56,40.51,27.3,11,9.62,15.8,9.82,9.92,18.1,48.15,zone of inhibition at 50 µg/mL [21]: 13.8 mm; zone of inhibition at 100 µg/mL [22]: 18.4 mm; IC50 [23]: 71 µg/mL; zone of inhibition at 25 µg/mL [24]: 7.08 mm; inhibition [25]: 79.1%; Time [26]: 55.12 min; zone of inhibition at 25 µg/mL [27]: 8.85 mm; IC50 [28]: 54 µg/mL; zone of inhibition at 100 µg/mL [29]: 11.9 mm
CCOC(=O)c1cnn(-c2nc(-c3ccc(Cl)cc3)c(C#N)c(=O)n2C)c1N,64.72,17.1,13.1,58.23,12.2,64,25,41.03,23.8,14.2,94,34.76,25.4,15.6,17.1,22,19.5,11.6,16.7,49.28,zone of inhibition at 50 µg/mL [21]: 16 mm; zone of inhibition at 100 µg/mL [22]: 21.8 mm; IC50 [23]: 87 µg/mL; zone of inhibition at 25 µg/mL [24]: 14.7 mm; inhibition [25]: 64.6%; Time [26]: 56.33 min; zone of inhibition at 25 µg/mL [27]: 11.8 mm; IC50 [28]: 88 µg/mL; zone of inhibition at 100 µg/mL [29]: 25.7 mm
